Here are results for 18 molecules from ChEMBL document CHEMBL1127020, “3-Quinolinecarboxamides. A series of novel orally-active antiherpetic agents” (1993).

As a reminder, the MTD is the highest dose tested that stayed within the study's limit of toxicity.

The test system of assay [1] is Human alphaherpesvirus 2. In words: In vitro maximum tolerated level against herpes simplex virus-2 (HSV-2) by plaque-reduction assay in vero cells. The assay is classed as functional. (In general: Plaques are areas of infected cells; plaque reduction assays count them against a control.)
Assay [2] concerns Human alphaherpesvirus 2. In words: In vivo maximum tolerated dose against herpes simplex virus-2 (HSV-2) by oral administration in female mice. The assay is classed as functional.
For assay [3], the system named is Human alphaherpesvirus 2. Kind of assay: (§1) Minimum effective dose against herpes simplex virus-2 (HSV-2) by oral administration in female mice. Format: functional. Particulars: Human alphaherpesvirus 2, po; read-out: MED.
The subject of assay [4] is Human alphaherpesvirus 2. Kind of assay: (§2) In vitro minimum inhibitory concentration against herpes simplex virus-2 (HSV-2) by plaque-reduction assay in vero cells. The assay is classed as functional.
The subject of assay [5] is Mus musculus. In words: Tested in vivo for minimum effective dose against herpes simplex virus-2 (HSV-2) by oral administration in female mice;not active. Format: functional, organism-based. The gist of the method:
(§3)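 Swiss female ICR mice (13–15 g) infected intravaginally with HSV-2 (Curtis) at a dose set for 80% mortality. Compound suspended in 1% gum tragacanth/2% Tween 80, given intragastrically at serial 2-fold doses, 20 mice per dose, 2 h before infection then twice daily for 5 d. Mortality followed 14 d; MED = lowest dose with survival differing from placebo (Mantel-Cox, Breslow).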

Assay [6] relates to Vero. In words: Tested in vitro for minimum inhibitory concentration against herpes simplex virus-2 (HSV-2) 2011 strain by plaque-reduction assay in vero cells. The note with it: Chlorocebus sabaeus.
Assay [7] relates to Vero. Kind of assay: Tested in vitro for minimum inhibitory concentration against herpes simplex virus-1 (HSV-1) F strain by plaque-reduction assay in vero cells. The assay is classed as functional. Particulars: Chlorocebus sabaeus. The gist of the method:
(§4)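 Vero monolayers (2 days old, confluent; Hank's MEM + 5% inactivated FCS, 37 °C, 2% CO2) infected with ~80 PFU; after 1-h adsorption, overlay of M199/5% FCS with 1:150 human immune serum globulin plus serial 2-fold compound dilutions (1:200 from DMSO). 3 d incubation, glutaraldehyde fix, crystal violet stain, plaque count. MIC = lowest concentration giving 50% plaque reduction; mean of ≥2 experiments.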

Assay [8] relates to Vero. Kind of assay: Tested in vitro for minimum inhibitory concentration against herpes simplex virus-2 (HSV-2) 2115 strain by plaque-reduction assay in vero cells. Format: functional. The note with it: Chlorocebus sabaeus. The gist of the method: as §4
Assay [9] relates to Vero. Kind of assay: Tested in vitro for minimum inhibitory concentration against herpes simplex virus-1 (HSV-1) 1142 strain by plaque-reduction assay in vero cells. Format: functional. The note with it: Chlorocebus sabaeus. The gist of the method: as §4
The test system of assay [10] is Vero. Kind of assay: Tested in vitro for minimum inhibitory concentration against herpes simplex virus-1 (HSV-1) 2992 strain by plaque-reduction assay in vero cells. Format: functional. Particulars: Chlorocebus sabaeus. An outline of the steps: as §4
For assay [11], the system named is Vero. Kind of assay: Tested in vitro for minimum inhibitory concentration against herpes simplex virus-2 (HSV-2) curtis strain by plaque-reduction assay in vero cells. The assay is classed as functional. The note with it: Chlorocebus sabaeus. The gist of the method:
as §4

Assay [12] concerns Vero. In words: Tested in vitro for minimum inhibitory concentration against herpes simplex virus-1 (HSV-1) KOS strain by plaque-reduction assay in vero cells. Format: functional. The note with it: Chlorocebus sabaeus. An outline of the steps: as §4
Assay [13] deals with Vero. Kind of assay: Tested in vitro for minimum inhibitory concentration against herpes simplex virus-1 (HSV-1) KOS, ACG strain by plaque-reduction assay in vero cells. Format: functional. The note with it: Chlorocebus sabaeus. An outline of the steps:
as §4

Assay [14] concerns Human alphaherpesvirus 2. The description is as §2. The assay is classed as functional, organism-based. An outline of the steps:
as §4

Assay [15] concerns Human alphaherpesvirus 2. The assay is described as §1. Format: functional, organism-based. An outline of the steps:
as §3

The test system of assay [16] is Vero. The description is as §2. Particulars: Chlorocebus sabaeus. Format: functional, cell-based. The gist of the method:
as §4

Assay [17] concerns Vero. Kind of assay: Tested in vitro for minimum inhibitory concentration against herpes simplex virus-2 (HSV-2) by plaque-reduction assay in vero cells; not active. Format: functional, cell-based. Particulars: Chlorocebus sabaeus. The gist of the method: as §4
Assay [18] relates to Vero. In words: Tested in vitro for minimum inhibitory concentration against herpes simplex virus-2 (HSV-2) 2011 strain by plaque-reduction assay in vero cells. Particulars: Chlorocebus sabaeus. The assay is classed as functional. The gist of the method: as §4

SMILES strings stand for the structures. Converted amounts (≈) assume the structure as drawn. The source made the active and inactive calls. The rule behind the calls is not given here. Where only a bound is given, the exact number is not on record here.

`NC(=O)c1cn(-c2ccc(Cl)cc2)c2cc(-c3ccncc3)ccc2c1=O` displayed an MTL in assay [1] greater than 25 µg/mL. Further, in [2], the MTD is 100 mg/kg. In addition, in assay [3], the minimal effective dose is 50 mg/kg. Also, the MIC in assay [4] was found to be 0.4 µg/mL (≈ 1.06 µM).
Molecule `NC(=O)c1cn(-c2ccc(Cl)c(Cl)c2)c2cc(-c3ccncc3)ccc2c1=O` came in with an MTL in assay [1] greater than 100 µg/mL. Further, the MTD in assay [2] came out at 100 mg/kg. Also, the minimal effective dose in assay [3] was found to be 50 mg/kg. Also, the MIC in [4] was found to be 0.52 µg/mL (≈ 1.27 µM).
As to `CCn1cc(C(N)=O)c(=O)c2ccc(-c3ccncc3)cc21`, the MTL in [1] came out at 12.5 µg/mL. The MTD in assay [2] amounted to 50 mg/kg. Besides, in assay [3], the minimal effective dose worked out at 50 mg/kg. The molecule further had an MIC in assay [4] of 6.5 µg/mL (≈ 22.2 µM).
For `CCn1c(=O)c(C(N)=O)c(O)c2ccc(-c3ccncc3)cc21`, the MTL in assay [1] is 6.25 µg/mL. Also, the maximal tolerated dose (MTD) in assay [2] stood at 100 mg/kg. Besides, the minimal effective dose in assay [3] was 100 mg/kg. Further, in assay [4], the MIC came to 2.1 µg/mL (≈ 6.79 µM).
With `NC(=O)c1c(N)n(-c2ccc(F)cc2)c2cc(-c3ccncc3)ccc2c1=O`, the MTL in assay [1] was greater than 100 µg/mL. The same molecule displayed an MTD in assay [2] of 50 mg/kg. Further, in assay [3], the minimal effective dose amounted to 50 mg/kg. Further, the MIC in [4] is 0.33 µg/mL (≈ 0.881 µM).
In [1], `NC(=O)c1cn(-c2cccc(F)c2)c2cc(-c3ccncc3)ccc2c1=O` returned an MTL greater than 25 µg/mL. The same molecule had an MTD in assay [2] of 50 mg/kg. The minimal effective dose in assay [3] turned out to be 50 mg/kg. The same molecule yielded an MIC in assay [4] of 0.71 µg/mL (≈ 1.98 µM).
`CCn1cc(C(=O)NO)c(=O)c2ccc(-c3ccncc3)cc21` returned an MTL in assay [1] of 25 µg/mL. The molecule further returned an MTD in assay [2] of 100 mg/kg. The MIC in [4] was found to be 6.8 µg/mL (≈ 22 µM). The MED result in [5] is “inactive”.
In the case of `CCn1cc(C(=O)NC)c(=O)c2ccc(-c3ccncc3)cc21`, the MTL in [1] is greater than 25 µg/mL. In [2], this molecule showed an MTD of 50 mg/kg. In [3], the minimal effective dose came to 50 mg/kg. Also, in assay [4], the MIC worked out at 9 µg/mL (≈ 29.3 µM).
Regarding `NC(=O)c1cn(-c2ccc(F)cc2)c2cc(-c3ccncc3)ccc2c1=O`, the MIC came to 0.15 µg/mL (≈ 0.417 µM) in assay [6]; 0.13 µg/mL (≈ 0.362 µM) in assay [7]; 0.13 µg/mL (≈ 0.362 µM) in assay [8]; 0.18 µg/mL (≈ 0.501 µM) in assay [9]; 0.24 µg/mL (≈ 0.668 µM) in assay [10]; 0.24 µg/mL (≈ 0.668 µM) in [11]. Also, the MIC in assay [12] was 0.23 µg/mL (≈ 0.64 µM); in [4] it was 0.24 µg/mL (≈ 0.668 µM); in assay [13], 0.32 µg/mL (≈ 0.89 µM). In assay [1], the MTL was found to be 6.25 µg/mL. Further, the maximal tolerated dose (MTD) in assay [2] was 50 mg/kg. Further, in [3], the minimal effective dose was found to be 25 mg/kg.
For the molecule `NC(=O)c1cn(-c2ccccc2F)c2cc(-c3ccncc3)ccc2c1=O`, the MTL in assay [1] was found to be 1.6 µg/mL. In assay [2], this molecule showed an MTD of 100 mg/kg. Besides, the MIC entry in assay [14] is “inactive”. The MED entry in [15] is “inactive”.
The molecule `NC(=O)c1cn(-c2ccccc2)c2cc(-c3ccncc3)ccc2c1=O` gave an MTL in assay [1] of 6.25 µg/mL. Further, the maximal tolerated dose (MTD) in assay [2] is 50 mg/kg. For the same molecule, the minimal effective dose in assay [3] came out at 25 mg/kg. In assay [4], this molecule yielded an MIC of 0.78 µg/mL (≈ 2.28 µM).
In [1], `NC(=O)c1cn(-c2ccc(Br)cc2)c2cc(-c3ccncc3)ccc2c1=O` showed an MTL greater than 12.5 µg/mL. In addition, in assay [2], the MTD worked out at 50 mg/kg. The minimal effective dose in assay [3] is 50 mg/kg. In addition, the MIC in assay [4] amounted to 0.47 µg/mL (≈ 1.12 µM).
In [1], `CCn1cc(C(=O)NNC)c(=O)c2ccc(-c3ccncc3)cc21` showed an MTL of 25 µg/mL. For the same molecule, the MIC entry in assay [16] was “inactive”.
For the molecule `NC(=O)c1cn(-c2ccc(F)cc2)c2cc(-c3cc[n+]([O-])cc3)ccc2c1=O`, the MTL in assay [1] is greater than 12.5 µg/mL. For the same molecule, the maximal tolerated dose (MTD) in assay [2] is 100 mg/kg. Besides, the minimal effective dose in [3] amounted to 25 mg/kg. Moreover, the MIC result in [16] was “inactive”.
Turning to `CCn1cc(C(=O)NN)c(=O)c2ccc(-c3ccncc3)cc21`, the MTL in assay [1] was 50 µg/mL. Also, in assay [2], the maximum tolerated dose (MTD) came to 100 mg/kg. The molecule also yielded an MIC in [4] of 38 µg/mL (≈ 123 µM). For the same molecule, the MED entry in assay [5] is “inactive”.
Regarding `CCn1cc(C(=O)N(C)O)c(=O)c2ccc(-c3ccncc3)cc21`, in assay [1], the MTL stood at 50 µg/mL. Moreover, in [17], the MIC entry is “inactive”.
In assay [1], `NC(=O)c1cn(-c2ccncc2)c2cc(-c3ccncc3)ccc2c1=O` returned an MTL greater than 200 µg/mL. In assay [2], this molecule yielded an MTD of 75 mg/kg. Besides, in assay [3], the minimal effective dose worked out at 75 mg/kg. For the same molecule, in assay [4], the MIC came out at 7.2 µg/mL (≈ 21 µM).
As to `Nc1nc2c(ncn2COCCO)c(=O)[nH]1` [ACYCLOVIR], the MIC was 43 µg/mL (≈ 191 µM) in assay [18]; 0.29 µg/mL (≈ 1.29 µM) in [7]; 77 µg/mL (≈ 342 µM) in assay [8]; 7.8 µg/mL (≈ 34.6 µM) in assay [9]; 11 µg/mL (≈ 48.8 µM) in [10]; 1.3 µg/mL (≈ 5.77 µM) in assay [11]. Also, the MIC was found to be 0.14 µg/mL (≈ 0.622 µM) in assay [12], 1.3 µg/mL (≈ 5.77 µM) in [4] and 43 µg/mL (≈ 191 µM) in assay [13]. Moreover, in [1], the MTL was greater than 200 µg/mL. In assay [2], this molecule displayed an MTD greater than 200 mg/kg. In addition, the minimal effective dose in assay [3] amounted to 12 mg/kg.
